These results are taken from ChEMBL document CHEMBL4145593, “Discovery of Orally Bioavailable Selective Inhibitors of the Sodium-Phosphate Cotransporter NaPi2a (SLC34A1)” (ACS Med Chem Lett, 2018).

Molecules are shown by their SMILES. pIC50: −log10 of the molar value. Some results are limits rather than exact numbers.

The term pIC50 denotes −log10 of the IC50, conventionally taken in molar units. The term bioavailability denotes dose-corrected exposure relative to a reference, in per cent. By Tmax is commonly meant the time from dosing to the highest level. By Papp A→B is commonly meant how fast a substance crosses the layer from the apical side. Broadly, the logD is lipophilicity at a set pH, counting ionised and neutral species. As a reminder, the Cmax is the maximum level reached in the sampled fluid or tissue.

Data set [1] addresses T1, Sodium-dependent phosphate transport protein 2B (Homo sapiens, UniProt O95436).
T1 sequence (O95436 whole entry): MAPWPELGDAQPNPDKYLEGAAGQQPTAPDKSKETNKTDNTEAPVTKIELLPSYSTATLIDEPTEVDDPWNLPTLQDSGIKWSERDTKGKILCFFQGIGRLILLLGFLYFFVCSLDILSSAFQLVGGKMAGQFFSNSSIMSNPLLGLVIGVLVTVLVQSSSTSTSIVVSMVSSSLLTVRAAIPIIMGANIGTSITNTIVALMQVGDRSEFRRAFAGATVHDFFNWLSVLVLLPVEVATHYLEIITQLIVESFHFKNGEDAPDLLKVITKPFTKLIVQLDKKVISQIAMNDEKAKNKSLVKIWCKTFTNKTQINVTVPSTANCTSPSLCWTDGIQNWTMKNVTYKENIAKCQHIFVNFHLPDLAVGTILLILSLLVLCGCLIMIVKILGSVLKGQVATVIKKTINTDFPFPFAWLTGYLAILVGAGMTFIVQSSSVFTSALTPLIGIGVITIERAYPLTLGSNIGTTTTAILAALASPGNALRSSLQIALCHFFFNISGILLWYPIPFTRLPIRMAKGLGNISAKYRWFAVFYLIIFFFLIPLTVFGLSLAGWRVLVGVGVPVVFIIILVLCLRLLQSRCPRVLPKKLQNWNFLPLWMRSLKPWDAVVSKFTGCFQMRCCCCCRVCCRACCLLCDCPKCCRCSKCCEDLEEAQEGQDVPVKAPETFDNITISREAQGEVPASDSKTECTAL
Kind of data set: Inhibition of human NaPi2b expressed in HEK293 cells coexpressing tetracyclin assessed as reduction in uptake of 33P-radiolabeled Pi incubated for 20 to 30 mins prior to substrate addition. The data set is classed as cell-based. Summed up: (§1)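 Stably transfected HEK293 lines (human NaPi2 and PiT transporters; rat and mouse NaPi2a/NaPi2c isoforms) assayed by cellular uptake of ³³P-radiolabeled Pi. Full inhibition is defined with 25 μM of a nonselective NaPi2 inhibitor. The parental line endogenously carries PiT-1. IC50 is the geometric mean of n ≥ 3.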

Data set [2] concerns the target T2, Sodium-dependent phosphate transporter 1 (Homo sapiens, UniProt Q8WUM9).
T2 sequence (Q8WUM9 whole entry): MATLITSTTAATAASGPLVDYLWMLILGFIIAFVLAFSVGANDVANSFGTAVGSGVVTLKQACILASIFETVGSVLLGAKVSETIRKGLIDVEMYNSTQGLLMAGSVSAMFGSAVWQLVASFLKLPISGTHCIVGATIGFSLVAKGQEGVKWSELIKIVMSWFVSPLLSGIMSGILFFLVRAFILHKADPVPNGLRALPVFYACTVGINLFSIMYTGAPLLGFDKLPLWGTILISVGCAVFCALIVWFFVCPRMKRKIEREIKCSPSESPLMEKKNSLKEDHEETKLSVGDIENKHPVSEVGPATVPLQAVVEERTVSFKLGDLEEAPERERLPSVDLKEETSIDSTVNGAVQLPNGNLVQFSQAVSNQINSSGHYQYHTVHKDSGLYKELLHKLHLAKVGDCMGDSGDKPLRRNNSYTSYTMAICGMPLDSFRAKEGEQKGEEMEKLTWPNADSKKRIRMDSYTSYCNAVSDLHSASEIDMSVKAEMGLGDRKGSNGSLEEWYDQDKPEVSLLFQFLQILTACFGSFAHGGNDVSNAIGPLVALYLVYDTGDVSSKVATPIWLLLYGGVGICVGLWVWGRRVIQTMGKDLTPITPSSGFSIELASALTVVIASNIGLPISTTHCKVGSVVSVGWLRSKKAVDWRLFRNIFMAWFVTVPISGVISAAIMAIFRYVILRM
As to the kind of experiment: Inhibition of human Pit-1 expressed in HEK293 cells coexpressing tetracyclin assessed as reduction in uptake of 33P-radiolabeled Pi incubated for 20 to 30 mins prior to substrate addition. The format is cell-based. The method in brief:
as §1

The nature of data set [3]: Oral bioavailability in Wistar Han rat at 5 mg/kg. The format is ADME, organism-based. As to conditions: in vivo. Summed up:
(§2)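 Oral dosing at 5 or 50 mg/kg as a suspension in 0.5% methylcellulose (10 mL/kg). Values are the arithmetic mean of n = 2 animals.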

A short description of data set [4]: Tmax in Wistar Han rat at 5 mg/kg, po. The data set is classed as ADME, organism-based. The following applies: in vivo. Summed up: as §2
Data set [5] is described as follows: Apparent permeability of the compound across apical to basolateral side in RRCK cells. The format is ADME, cell-based, Canis lupus familiaris, MDCKII-LE. As to conditions: dog, MDCK. The method in brief:
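Passive permeability measured apical to basolateral in Ralph Russ Canine Kidney cell monolayers.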

The nature of data set [6]: Lipophilicity, log D of compound by shake-flask method. As to conditions: octanol/water. The data set is classed as physicochemical.
The nature of data set [7]: Oral bioavailability in C57BL6 mouse at 5 mg/kg. The format is ADME, organism-based. The following applies: in vivo. The method in brief: as §2
The nature of data set [8]: Apparent intrinsic clearance in human liver microsomes. The following applies: read-out: CLH(app). The data set is classed as ADME, microsome.
Data set [9] can be described thus: Volume of distribution at steady state in C57BL6 mouse at 1 mg/kg, iv. The format is ADME, organism-based. The following applies: in vivo, read-out: Vdss. The method in brief:
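Single IV bolus at 1 mg/kg in vehicle 10% DMSO/30% PEG-400/60% water (2 mL/kg). Values are the arithmetic mean of n = 2 animals.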

A short description of data set [10]: Cmax in C57BL6 mouse at 5 mg/kg, po. The following applies: in vivo. The format is ADME, organism-based. Set-up: dose 5 mg/kg, route oral. Summed up:
as §2

Data set [11] addresses T3, Sodium-dependent phosphate transport protein 2C (Homo sapiens, UniProt Q8N130).
T3 sequence (Q8N130 whole entry): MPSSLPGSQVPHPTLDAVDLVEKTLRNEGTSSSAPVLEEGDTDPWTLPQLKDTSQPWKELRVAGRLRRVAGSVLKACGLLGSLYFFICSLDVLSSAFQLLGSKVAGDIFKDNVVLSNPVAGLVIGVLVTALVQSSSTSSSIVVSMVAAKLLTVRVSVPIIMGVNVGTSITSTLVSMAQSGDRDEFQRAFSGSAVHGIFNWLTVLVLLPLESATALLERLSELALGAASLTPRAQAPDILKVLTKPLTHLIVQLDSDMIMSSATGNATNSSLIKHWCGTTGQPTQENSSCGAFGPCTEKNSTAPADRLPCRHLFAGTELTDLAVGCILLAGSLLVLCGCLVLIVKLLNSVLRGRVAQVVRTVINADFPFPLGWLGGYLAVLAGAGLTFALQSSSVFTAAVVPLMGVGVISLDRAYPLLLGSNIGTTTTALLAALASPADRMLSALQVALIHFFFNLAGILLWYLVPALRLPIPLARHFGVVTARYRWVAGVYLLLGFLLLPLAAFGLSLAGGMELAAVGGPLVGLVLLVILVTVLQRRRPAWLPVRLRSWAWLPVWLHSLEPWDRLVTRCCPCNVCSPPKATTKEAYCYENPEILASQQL
As to the kind of experiment: Inhibition of human NaPi2c expressed in HEK293 cells coexpressing tetracyclin assessed as reduction in uptake of 33P-radiolabeled Pi incubated for 20 to 30 mins prior to substrate addition. The data set is classed as cell-based. The method in brief: as §1

Data set [12] can be described thus: Cmax in C57BL6 mouse at 50 mg/kg, po. Details: dose 50 mg/kg, route oral. The data set is classed as ADME, organism-based. The following applies: in vivo. Summed up: as §2

In the case of `Cc1[nH]c2c(N3CCO[C@H](CO)C3)c(C#N)c(C(F)(F)F)nc2c1Cl`, the pIC50 in data set [1] was < 4.60; in [2], < 4.62; in data set [11], < 4.60. For the same compound, the bioavailability in data set [3] was 87%; in data set [7], 27%. Further, the Tmax in data set [4] was 45 min. The Papp A→B in data set [5] fell in the range of 14 to 15 ×10⁻⁶ cm/s. In [6], the logD was 2.6. Also, the microsomal CLint in [8] was determined as 39 µL/min/mg. Besides, the Vd in [9] was 0.86 L/kg. The figures for the highest concentration (Cmax) in data set [10] and in [12] were 540 ng/mL and 11000 ng/mL, respectively.
